{"source": "ChEMBL document CHEMBL1143684", "about": "“Exploring the structure-activity relationship of the ethylamine portion of 3-iodothyronamine for rat and mouse trace amine-associated receptor 1” (J Med Chem, 2007)", "assay_type_in_all_cases": "functional, cell-based", "key": {"[1]": {"molecular_target": "Trace amine-associated receptor 1 (Rattus norvegicus, UniProt Q923Y9)", "sequence (Q923Y9 whole entry)": "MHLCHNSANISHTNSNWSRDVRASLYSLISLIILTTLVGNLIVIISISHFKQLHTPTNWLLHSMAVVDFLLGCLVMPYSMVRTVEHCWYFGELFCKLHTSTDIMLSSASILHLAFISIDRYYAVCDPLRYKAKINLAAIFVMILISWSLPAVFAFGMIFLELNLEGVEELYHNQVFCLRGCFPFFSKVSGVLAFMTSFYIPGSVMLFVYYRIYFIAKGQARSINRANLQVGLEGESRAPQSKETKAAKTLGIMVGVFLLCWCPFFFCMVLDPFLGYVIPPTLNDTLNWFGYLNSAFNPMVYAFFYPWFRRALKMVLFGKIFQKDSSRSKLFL", "test": "Activity at rat TAAR1 expressed in HEK293 cells assessed as cAMP production", "procedure,_shortened": "(§1)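 HEK293 cells stably expressing rat or mouse TAAR1, kept in fresh medium ≥2 h, harvested in KRH, preincubated 20-30 min with 200 µM IBMX. Cells boiled 20 min in acetate buffer. cAMP in cleared lysate read by EFC luminescence kit (18 h dark). Responses given as % of T1AM. EC50 from concentration-response fit, mean ± SEM of N independent triplicate runs.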"}, "[2]": {"molecular_target": "Trace amine-associated receptor 1 (Mus musculus) (UniProt Q923Y8)", "sequence (Q923Y8 whole entry)": "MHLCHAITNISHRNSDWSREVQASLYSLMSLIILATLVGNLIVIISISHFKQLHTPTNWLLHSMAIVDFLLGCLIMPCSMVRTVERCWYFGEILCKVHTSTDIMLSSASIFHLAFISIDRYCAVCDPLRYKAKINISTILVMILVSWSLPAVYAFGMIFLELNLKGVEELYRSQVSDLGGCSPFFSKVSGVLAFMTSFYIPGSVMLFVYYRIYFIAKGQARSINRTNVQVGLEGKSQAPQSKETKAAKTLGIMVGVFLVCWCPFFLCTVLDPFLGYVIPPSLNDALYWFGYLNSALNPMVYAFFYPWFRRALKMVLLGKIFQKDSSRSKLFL", "test": "Efficacy at mouse TAAR1 expressed in HEK293 cells assessed as stimulation of cAMP production at 10 uM relative to 3-iodothyronamine"}, "[3]": {"molecular_target": "Trace amine-associated receptor 1 (Mus musculus, UniProt Q923Y8)", "sequence (Q923Y8 whole entry)": "as above", "test": "Activity at mouse TAAR1 expressed in HEK293 cells assessed as cAMP production", "procedure,_shortened": "as §1"}, "[4]": {"molecular_target": "Trace amine-associated receptor 1 (Rattus norvegicus) (UniProt Q923Y9)", "sequence (Q923Y9 whole entry)": "as the sequence (Q923Y9 whole entry) above", "test": "Efficacy at rat TAAR1 expressed in HEK293 cells assessed as stimulation of cAMP production at 10 uM relative to 3-iodothyronamine"}, "[5]": {"molecular_target": "Trace amine-associated receptor 1 (Mus musculus) (UniProt Q923Y8)", "test": "Antagonist activity at mouse TAAR1 expressed in HEK293 cells at 10 uM assessed as inhibition of 3-iodothyronamine-induced cAMP production", "parameters": "scale not given: the % may be the effect or the level left", "procedure,_shortened": "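Cells harvested in Krebs-Ringer-HEPES, preincubated 20-30 min with 200 µM IBMX, then exposed 1 h at 37 °C in KRH with 133 µM IBMX plus test compound at 10 µM (DMSO vehicle; forskolin 10 µM control). Cells lysed by boiling; cAMP measured by enzyme-fragment-complementation luminescence.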"}}}
{"smiles": "CC(C)(CN)c1ccc(Oc2ccccc2)cc1", "values": [{"measurement": "EC50", "setting": "[1]", "result": "> 1000", "unit": "nM"}, {"measurement": "Emax", "setting": "[2]", "result": 18, "unit": "%"}, {"measurement": "EC50", "setting": "[3]", "result": "> 1000", "unit": "nM"}, {"measurement": "Emax", "setting": "[4]", "result": 13, "unit": "%"}]}
{"smiles": "C#CC(CN)c1ccc(Oc2ccccc2)cc1", "note": "(configuration not stated)", "values": [{"measurement": "EC50", "setting": "[1]", "result": 41, "unit": "nM"}, {"measurement": "Emax", "setting": "[2]", "result": 79, "unit": "%"}, {"measurement": "EC50", "setting": "[3]", "result": 929, "unit": "nM"}, {"measurement": "Emax", "setting": "[4]", "result": 105, "unit": "%"}]}
{"smiles": "CC(CN)c1ccc(Oc2ccccc2)cc1", "note": "(configuration not stated)", "values": [{"measurement": "EC50", "setting": "[1]", "result": 250, "unit": "nM"}, {"measurement": "Emax", "setting": "[2]", "result": 72, "unit": "%"}, {"measurement": "EC50", "setting": "[3]", "result": "> 1000", "unit": "nM"}, {"measurement": "Emax", "setting": "[4]", "result": 94, "unit": "%"}]}
{"smiles": "NCC(c1ccccc1)c1ccc(Oc2ccccc2)c2ccccc12", "note": "(configuration not stated)", "values": [{"measurement": "EC50", "setting": "[1]", "result": 52, "unit": "nM"}, {"measurement": "Emax", "setting": "[2]", "result": 0, "unit": "%"}, {"measurement": "EC50", "setting": "[3]", "result": "> 1000", "unit": "nM"}, {"measurement": "Emax", "setting": "[4]", "result": 100, "unit": "%"}]}
{"smiles": "NCC(c1ccccc1)c1cccc(Oc2ccccc2)c1", "note": "(configuration not stated)", "values": [{"measurement": "EC50", "setting": "[1]", "result": 19, "unit": "nM"}, {"measurement": "Emax", "setting": "[2]", "result": 15, "unit": "%"}, {"measurement": "EC50", "setting": "[3]", "result": "> 1000", "unit": "nM"}, {"measurement": "Emax", "setting": "[4]", "result": 131, "unit": "%"}]}
{"smiles": "NCC(c1ccccc1)c1ccc(O)c2ccccc12", "note": "(configuration not stated)", "values": [{"measurement": "EC50", "setting": "[1]", "result": 716, "unit": "nM"}, {"measurement": "Emax", "setting": "[2]", "result": 14, "unit": "%"}, {"measurement": "EC50", "setting": "[3]", "result": "> 1000", "unit": "nM"}, {"measurement": "Emax", "setting": "[4]", "result": 89, "unit": "%"}]}
{"smiles": "CN(C)CCCNC(=O)c1ccc(Oc2ccccc2)cc1", "values": [{"measurement": "EC50", "setting": "[1]", "result": "> 1000", "unit": "nM"}, {"measurement": "Emax", "setting": "[2]", "result": 0, "unit": "%"}, {"measurement": "EC50", "setting": "[3]", "result": "> 1000", "unit": "nM"}, {"measurement": "Emax", "setting": "[4]", "result": 2, "unit": "%"}]}
{"smiles": "NCCc1ccc(Oc2ccc(O)cc2)c(I)c1", "values": [{"measurement": "EC50", "setting": "[1]", "result": 33, "unit": "nM"}, {"measurement": "Emax", "setting": "[2]", "result": 100, "unit": "%"}, {"measurement": "EC50", "setting": "[3]", "result": 314, "unit": "nM"}, {"measurement": "Emax", "setting": "[4]", "result": 100, "unit": "%"}, {"measurement": "Activity", "setting": "[5]", "result": 30, "unit": "%"}]}
{"smiles": "NCCc1ccc(Oc2ccccc2)cc1", "values": [{"measurement": "EC50", "setting": "[1]", "result": 63, "unit": "nM"}, {"measurement": "Emax", "setting": "[2]", "result": 85, "unit": "%"}, {"measurement": "EC50", "setting": "[3]", "result": 420, "unit": "nM"}, {"measurement": "Emax", "setting": "[4]", "result": 93, "unit": "%"}]}
{"smiles": "COc1ccc(C(CN)c2ccccc2)c2ccccc12", "note": "(configuration not stated)", "values": [{"measurement": "EC50", "setting": "[1]", "result": 270, "unit": "nM"}, {"measurement": "Emax", "setting": "[2]", "result": 14, "unit": "%"}, {"measurement": "EC50", "setting": "[3]", "result": "> 1000", "unit": "nM"}, {"measurement": "Emax", "setting": "[4]", "result": 71, "unit": "%"}]}
{"smiles": "NCC(Cc1ccccc1)c1ccc(Oc2ccccc2)cc1", "note": "(configuration not stated)", "values": [{"measurement": "EC50", "setting": "[1]", "result": 140, "unit": "nM"}, {"measurement": "Emax", "setting": "[2]", "result": 31, "unit": "%"}, {"measurement": "EC50", "setting": "[3]", "result": "> 1000", "unit": "nM"}, {"measurement": "Emax", "setting": "[4]", "result": 92, "unit": "%"}]}
{"smiles": "NCCc1ccc(Oc2ccccc2)c2ccccc12", "values": [{"measurement": "EC50", "setting": "[1]", "result": 26, "unit": "nM"}, {"measurement": "Emax", "setting": "[2]", "result": 104, "unit": "%"}, {"measurement": "EC50", "setting": "[3]", "result": 101, "unit": "nM"}, {"measurement": "Emax", "setting": "[4]", "result": 113, "unit": "%"}]}
{"smiles": "NCC(C#Cc1ccccc1)c1ccc(Oc2ccccc2)cc1", "note": "(configuration not stated)", "values": [{"measurement": "EC50", "setting": "[1]", "result": 62, "unit": "nM"}, {"measurement": "Emax", "setting": "[2]", "result": 2, "unit": "%"}, {"measurement": "EC50", "setting": "[3]", "result": "> 1000", "unit": "nM"}, {"measurement": "Emax", "setting": "[4]", "result": 119, "unit": "%"}]}
{"smiles": "NCC(c1ccccc1)c1ccc(Oc2ccccc2)cc1", "note": "(configuration not stated)", "values": [{"measurement": "EC50", "setting": "[1]", "result": 28, "unit": "nM"}, {"measurement": "Emax", "setting": "[2]", "result": 35, "unit": "%"}, {"measurement": "EC50", "setting": "[3]", "result": "> 1000", "unit": "nM"}, {"measurement": "Emax", "setting": "[4]", "result": 103, "unit": "%"}]}
